Screening results (PubChem BioAssay)
PLC-beta3 inh: human PLC-beta3 inhibitors, primary screen, biochemical, fluorescence | inhibition, % at 12.2 µM | 370,000 tested, 0.18% active | 1-phosphatidylinositol 4,5-bisphosphate phosphodiesterase beta-3 (Homo sapiens), Q01970 | Purified PLC-beta3, fluorogenic substrate; in the data active = inhibition above about 11%;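 also: 0% = median of compound wells on plate and 100% = full blocker control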
Tb MetRS inh: T. brucei MetRS inhibitors, primary screen, biochemical, luminescence | methionyl-tRNA synthetase (Trypanosoma brucei brucei) | purified T. brucei MetRS, ATP depletion, Kinase-Glo luminescence | inhibition, % at 11.9 µM | 360,000 tested, 0.4% active | AID 624268, 2012;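 active = inhibition above a per-plate cutoff of the control wells' mean inhibition plus 3 SD, cut at about 5.5% in these data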;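 also: 0% = DMSO wells median and 100% = median of wells with control inhibitor compound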
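Measured by: Kinase-Glo luciferase luminescence reporting remaining unconsumed ATP. Material: purified T. brucei MetRS enzyme. Doses: 11.9 µM compound single dose, 0.9% DMSO. Medium: HEPES buffer containing pyrophosphatase, BSA, spermine, DTT. Times: 15 min preincubation, 2 h reaction, all 25 °C. Reagent: methionine, ATP and bulk E. coli tRNA.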
PLC-gamma1 inh: PLC-gamma1 enzyme inhibitors, primary screen, biochemical, fluorescence, purified enzyme. 1-phosphatidylinositol 4,5-bisphosphate phosphodiesterase gamma-1 (Homo sapiens), P19174. fluorogenic substrate. inhibition, % at 12.2 µM. 370,000 tested, 0.84% active. AID 720700, 2013; in the data active = inhibition above about 9.5%
ADAM17 inh: ADAM17 inhibitors, primary screen, biochemical, QFRET. recombinant ADAM17, EDANS/DABCYL FRET peptide cleavage. inhibition, % at 6.95 µM. 370,000 tested, 0.83% active;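 active = inhibition above the mean of compounds lying between control limits plus 3 SD, set per campaign, cut at about 8.5% in these data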;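 also: 0% = DMSO-only wells as the low control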
ADAM10 inh: human ADAM10 inhibitors, primary screen, biochemical, QFRET, HTS | Disintegrin and metalloproteinase domain-containing protein 10 (Homo sapiens), O14672 | recombinant ADAM10, EDANS/DABCYL FRET peptide cleavage, 3 h | inhibition, % at 7 µM | 370,000 tested, 0.62% active | AID 720582, 2013;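 active = inhibition above a per-campaign cutoff equal to the mean of compounds falling between control-based bounds plus 3 SD, cut at about 20% in these data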;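 also: 0% = DMSO wells while the 100% control is not disclosed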
Target sequence (O14672 214-748 limits assumed): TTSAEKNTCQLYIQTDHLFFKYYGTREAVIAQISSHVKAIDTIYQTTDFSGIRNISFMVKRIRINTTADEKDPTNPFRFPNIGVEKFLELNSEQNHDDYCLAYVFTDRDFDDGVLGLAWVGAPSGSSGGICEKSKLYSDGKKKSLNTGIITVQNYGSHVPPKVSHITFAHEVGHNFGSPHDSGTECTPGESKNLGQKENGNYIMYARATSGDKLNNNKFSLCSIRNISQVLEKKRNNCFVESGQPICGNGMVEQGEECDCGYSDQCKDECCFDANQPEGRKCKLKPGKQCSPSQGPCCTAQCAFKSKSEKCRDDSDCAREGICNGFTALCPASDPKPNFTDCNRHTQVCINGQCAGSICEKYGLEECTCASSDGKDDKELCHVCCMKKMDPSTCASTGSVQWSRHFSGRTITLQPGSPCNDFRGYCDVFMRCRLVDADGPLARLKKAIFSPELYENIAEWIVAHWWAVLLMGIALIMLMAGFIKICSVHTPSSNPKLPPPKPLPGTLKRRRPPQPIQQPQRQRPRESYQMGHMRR
Tb MetRS conf: T. brucei MetRS inhibitors, confirmation, biochemical, luminescence. T. brucei MetRS enzyme, luminescence (ATP depletion). 1,400 tested, 93% active. inhibition, % at 11.9 µM. AID 624412, 2012. shares compounds with Tb MetRS inh; in the data active = inhibition above about 7%
Jurkat tox: Jurkat T cell cytotoxicity, cytotoxicity control for T. brucei MetRS inhibitor project, luminescence, high throughput. inhibition, % at 8.3 µM. shares compounds with Tb MetRS inh. 1,400 tested, 12% active. Jurkat cells viability, ATP luminescence; in the data active = inhibition above about 15%;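 also: 0% = vehicle and 100% = reference inhibitor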
Tb MetRS inh FP: T. brucei MetRS inhibitors, orthogonal assay for T. brucei MetRS inhibitor project, biochemical, fluorescence polarization. shares compounds with Tb MetRS inh. inhibition, % at 11.9 µM. 1,400 tested, 44% active. purified T. brucei MetRS; in the data active = inhibition above about 17%;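 also: 0% = vehicle wells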
Numbers without * were called inactive; i = inactive; . = no result given. Most compounds without a hit are left out; they make up all but 2.3% or so of the library.

SMILES | PLC-beta3 inh | Tb MetRS inh | PLC-gamma1 inh | ADAM17 inh | ADAM10 inh | Tb MetRS conf | Jurkat tox | Tb MetRS inh FP
CC1(C)CC1C(=O)Nc1ccc([N+](=O)[O-])cc1Br (configuration not stated) | 4 | 0 | 4 | 3 | 16 | . | . | .
O=C(Nc1ccc(Cl)cc1)c1ccc(-n2cncn2)c([N+](=O)[O-])c1 | 2 | 42* | -1 | -4 | 3 | 62* | 9 | 33*
O=C(CSc1nc2ncc(Cl)cc2[nH]1)Nc1cccc(F)c1 | -9 | 21* | 1 | -3 | 3 | 47* | 2 | 23*
O=c1ccc(-c2nc3ccccc3n2C(CCc2ccccc2)c2nc3ccccc3[nH]2)c[nH]1 (configuration not stated) | 0 | 0 | 2 | 1 | -2 | . | . | .
O=C(Cn1cc(C(=O)c2cccs2)c2ccccc21)NCc1ccc2c(c1)OCO2 | -14 | 21* | -10 | 4 | 8 | 35* | 5 | 16
O=C(O)CCCn1c(O)c(C=C2N=c3ccccc3=N2)sc1=S | -42 | 29* | -29 | -12 | -26 | 44* | 9 | 20*
O=C(O)/C=C\C(=O)NCc1ccccc1 | 1 | 0 | 0 | -2 | -4 | . | . | .
CC1CCCN(S(=O)(=O)c2cccc(C(=O)OCC(=O)N(C)Cc3c(F)cccc3Cl)c2)C1 (configuration not stated) | -4 | 0 | 0 | -1 | -1 | . | . | .
COc1ccc(CNC(=O)CCC(=O)Nc2ccc(Cl)cc2)cc1 | -6 | 7.1* | -2 | -7 | -1 | 17* | -1 | 6
COc1ccc2cc(S(=O)(=O)NCc3cccnc3)ccc2c1 | -9 | 0 | 4 | -5 | -1 | . | . | .
C[C@@H]1ON(C)[C@H]2C[C@H]3c4[nH]c5c(-c6ccc(C(F)(F)F)cc6)cccc5c4CCN3C(=O)[C@@H]12 | -23 | . | -18 | -4 | -41 | . | . | .
CCOc1ccc(CONS(=O)(=O)c2ccc(NC(C)=O)cc2)cc1Cl | 2 | 42* | 1 | 5 | 15 | 67* | 7 | 57*
O=C(NCc1ccco1)/C(=C/c1ccc(C(F)(F)F)cc1)c1nc2ccccc2[nH]1 | -54 | 7.7* | -45 | -37 | -120 | 5 | 30* | -3
CCC(C)[C@H](NC(=O)[C@@H]1Cc2ccccc2CN1)C(=O)NCc1ccc(OC)cc1 (some centres not stated) | 6 | -2 | 4 | 0 | -10 | . | . | .
Cc1ccc(N(C)S(=O)(=O)c2cccc(C(=O)Oc3ccc4c(C)cc(=O)oc4c3)c2)cc1 | i | 0 | i | i | i | . | . | .
Nc1ncnc2nc(SCCOc3ccc(Cl)cc3)[nH]c12 | -1 | 5.7* | 0 | -2 | -1 | 14* | -12 | 2
Cc1ccc2nc(SCC(=O)NCc3cccs3)[nH]c2c1 | -6 | 3 | -3 | -3 | -4 | . | . | .
O=C1/C(=C/c2cccc([N+](=O)[O-])c2)CCc2ccccc21 | -5 | 0 | 5 | -1 | 4 | . | . | .
COc1ccccc1CC(=O)O/N=C(\N)Cc1cccc2ccccc12 | -18 | -1 | -14 | -2 | 3 | . | . | .
COc1ccc(O)c(-c2c(-c3ccc(Cl)cc3)n[nH]c2C)c1 | 0 | -1 | -2 | 0 | 4 | . | . | .
O=C(CN1CCN(C(=O)c2ccc(-c3nc4ccccc4s3)o2)CC1)Nc1ccc(F)cc1 | -13 | 0 | -5 | -6 | -25 | . | . | .
CS(=O)(=O)Cc1nc2ccccc2n1CC(=O)Nc1cccc(S(=O)(=O)N2CCCC2)c1 | -10 | 10* | -1 | -1 | -11 | 33* | 0 | 10
Cc1ccccc1OCCSCc1nc2ccccc2[nH]1 | 4 | 6.2* | 2 | 3 | 12 | 17* | 6 | 6
Nc1nc2ccccc2n1CCOc1ccc(Cl)cc1 | -3 | 26* | -1 | -1 | 12 | 45* | 2 | 22*
CS(=O)(=O)c1ccc(Cl)c(NC(=O)c2ccc(-n3cncn3)c([N+](=O)[O-])c2)c1 | -1 | 57* | 0 | -6 | -4 | 81* | 6 | 67*
SMILES | PLC-beta3 inh | Tb MetRS inh | PLC-gamma1 inh | ADAM17 inh | ADAM10 inh | Tb MetRS conf | Jurkat tox | Tb MetRS inh FP
Cc1cccc(Oc2nccc(C(F)(F)F)c2C(=O)Nc2ccc(F)cc2F)c1 | -1 | 0 | 7 | 2 | 5 | . | . | .
CCN(CC)CCNC(=O)c1ccc(NC(=O)c2ccc(-n3cncn3)c([N+](=O)[O-])c2)cc1 | 3 | 17* | 6 | 7 | -22 | 37* | 6 | 10
C=CCNc1ncnc2c1ncn2[C@H]1CN(Cc2ccccc2)C[C@@H](COC(C)=O)O1 | -1 | 0 | -3 | -3 | -17 | . | . | .
O=C(CCN(CCO)Cc1ccccc1)Nc1ccc(Br)cc1 | 1 | 20* | 2 | -4 | -7 | 40* | 0 | 15
Cc1ccc(CN=C2Nc3ccccc3CS2)cc1 | 2 | 19* | 0 | 2 | 6 | 32* | 3 | 8
CCn1c2ccccc2c2cc(NC(=O)COC(=O)c3cc(F)ccc3F)ccc21 | 2 | . | 1 | 1 | 3 | . | . | .
Cc1ccc(NC(=O)c2ccc(-n3cncn3)c([N+](=O)[O-])c2)cc1 | 3 | 27* | 4 | 2 | 4 | 46* | 0 | 15
Oc1ccc(C[C@H]2CN([C@@H](Cc3ccccc3)CN3CCC[C@@H]3CN3C(=S)NC[C@@H]3Cc3ccccc3)C(=S)N2CC2CCCCC2)cc1 | 0 | -1 | 4 | 2 | -17 | . | . | .
O=c1cc(CSc2ccc(Cl)cc2)[nH]c2[nH]n(-c3ccccc3)c(=O)c12 | -14 | 8.5* | 0 | 2 | 9 | 26* | 17* | 7
Cc1ccc(SCC(=O)NNC(=O)CCS(=O)(=O)c2ccccc2)cc1 | 1 | 0 | 2 | -6 | 9 | . | . | .
